# Bioassay records (PubChem BioAssay)
# This is a sample that favours compounds with a hit; in the whole collection about 3.2% have one here.
# Cneo AK release = causes C. neoformans cell lysis; lysis activity, % at 15 µM; adenylate kinase release luminescence, 4 h; normalised: neutral wells 0, clomiphene wells 100; AID 651654; actives 0.2% (n = 360,000);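 active means mean lysis activity across replicates of at least 80%, whatever share of replicates individually reach that level; inactive means mean lysis activity below 80%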
#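 Test system: log-phase Cryptococcus neoformans yeast cells. Input: 5 × 10^6 yeast cells/mL. Medium: fresh YPD growth medium. Doses: single dose. Incubation: static 4 h at 37 °C with compound, 1 h detection. Measured by: luminescent adenylate kinase detection reagent. Read-out: signal increase indicating cell lysis. Benchmarks: Clomiphene.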
# Ecoli rRNA inh = inhibits bacterial ribosomal RNA function over humanized ribosomes | AID 720706 | actives 1.6% (n = 350,000) | GFP signal change (wild-type ribosome), % (test concentration not listed) | E. coli WT GFP vs humanized-ribosome RFP mutants, fluorescence, 24 h; stronger effect = lower value; DMSO median 0, no signal -100;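 active means significant combined selectivity score with lowered wild-type GFP, culture density cut under 30%, mutant RFP and density less affected; inactive means any of these conditions unmet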
# PfHsp90 yeast 2 = growth inhibition of yeast expressing Plasmodium Hsp90 | S. cerevisiae expressing PfHsp90, BacTiter-Glo ATP, 48 h; yeast lacking PDR1 and PDR3 efflux regulators | inhibition, % at 9.4 µM | actives 0.32% (n = 310,000);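 active means every replicate shows inhibition above about 80%, whatever the replicate mean, limit read from the data; inconclusive means mean inhibition reaches the set limit but some replicate falls short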;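 further: 0% = DMSO neutral controls and 100% = 20 µM radicicol positive controls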
# AF4-AF9 inh = blocks AF4 peptide binding to human AF9; AID 651704; AlphaScreen, biotin-AF4 peptide binding to FLAG-AF9; inhibition, % at 10 µM; P42568; actives 0.47% (n = 350,000);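 active means every replicate reaching a set inhibition limit, whatever the replicate mean, cut at about 25% in these data; inconclusive means mean inhibition reaches that limit but some replicates miss it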;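 further: 0% = plate neutral control median and 100% = total signal loss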
# Target sequence (P42568 whole entry, looked up): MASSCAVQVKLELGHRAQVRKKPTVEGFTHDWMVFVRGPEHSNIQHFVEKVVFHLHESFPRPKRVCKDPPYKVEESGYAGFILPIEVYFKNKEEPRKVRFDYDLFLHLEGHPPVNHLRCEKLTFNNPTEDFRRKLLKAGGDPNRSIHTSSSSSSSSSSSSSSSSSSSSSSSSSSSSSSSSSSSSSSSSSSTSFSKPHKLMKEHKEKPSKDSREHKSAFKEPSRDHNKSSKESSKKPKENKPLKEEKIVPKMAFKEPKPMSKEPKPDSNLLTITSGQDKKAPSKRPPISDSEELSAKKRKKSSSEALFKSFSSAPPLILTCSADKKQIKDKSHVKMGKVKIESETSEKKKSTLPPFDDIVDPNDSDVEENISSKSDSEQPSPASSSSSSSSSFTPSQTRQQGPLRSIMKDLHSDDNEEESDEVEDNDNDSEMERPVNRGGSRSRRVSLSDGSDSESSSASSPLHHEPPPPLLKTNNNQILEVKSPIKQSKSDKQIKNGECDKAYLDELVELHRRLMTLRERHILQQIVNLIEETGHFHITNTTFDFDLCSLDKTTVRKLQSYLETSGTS
# DENV2 CPE rescue = protects cells from dengue virus 2 cytopathic effect. actives 1.7% (n = 350,000). CPE inhibition, % at 9.99 µM. DENV2-infected cells, cytopathic effect rescue, plate reader; in the data active means CPE inhibition above about 20%, passing the limit was not always enough; inconclusive means no clear call, values can overlap the other calls; tested in BHK-21 cells;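 further: 0% = median of neutral control wells and 100% = median of positive control wells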
# S100A4 MyoIIA = blocks human S100A4 binding to myosin IIA peptide; P26447; S100A4/TAMRA-MyoIIA peptide fluorescence polarization; inhibition, % at 10.7 µM; actives 0.14% (n = 360,000);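 active means mean inhibition of at least 70% across replicates, with every replicate also reaching that level; inconclusive means mean inhibition reaches 70% but some replicates fall short; inactive means mean inhibition below 70%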
# Target sequence (P26447 whole entry, looked up): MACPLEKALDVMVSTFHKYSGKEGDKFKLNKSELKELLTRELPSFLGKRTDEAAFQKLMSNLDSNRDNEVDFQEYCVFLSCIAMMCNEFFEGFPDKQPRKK
#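 Test system – S100A4 monomer (human) · Compound – single-point compound testing · Schedule – 5 min incubation before reading · Probe or stimulus – TAMRA-labelled myosin IIA heavy-chain peptide probe, 5 nM · Benchmarks – neutral control DMSO, positive control TFP · Medium – Calcium-containing HEPES buffer, pH 7.2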
# An asterisk follows results filed as active; ? = inconclusive; . = not tested or not shown; ! = repeats disagree.
SMILES,Cneo AK release,Ecoli rRNA inh,PfHsp90 yeast 2,AF4-AF9 inh,DENV2 CPE rescue,S100A4 MyoIIA
C/C(=N\Nc1ncnc2sc(C)c(C)c12)c1ccccn1,-2,-9,104*,4,-5,-3
C[C@H](CO)N1C[C@H](C)[C@H](CN(C)S(=O)(=O)c2ccc(Cl)cc2)Oc2ccc(NC(=O)Nc3ccc4c(c3)OCO4)cc2C1=O,-3,2,.,4,29*,-2
CCOC(=O)C1=C[C@@H](CC)N(S(=O)(=O)c2ccc([N+](=O)[O-])cc2)[C@H]1c1ccccc1,29,-6,.,8,42*,-3
O=C(C[C@H]1CC[C@@H]2[C@H](COC[C@H](O)CN2C(=O)Cc2ccccc2)O1)NC1CCC1,-4,4,.,0,-19,60
O=c1cc(-c2ccccc2Cl)oc2cccc(O)c12,0,12,-12,4,7,17
CC(C)NC(=O)N(C)C[C@@H]1Oc2ccc(NC(=O)C3CCCCC3)cc2C(=O)N([C@@H](C)CO)C[C@@H]1C,-4,2,.,-2,-3,-12
Cc1ccccc1NC(=O)c1ccc([N+](=O)[O-])o1,.,.,13,-1,-3,2
C[C@@H]1CCCCO[C@H](CN(C)C(=O)NC2CCCCC2)[C@@H](C)CN([C@H](C)CO)C(=O)c2cc(NC(=O)Nc3ccccc3)ccc2O1,1,-3,.,-1,-6,-1
C[C@@H]1CN([C@H](C)CO)C(=O)c2cc(NC(=O)CCC(F)(F)F)ccc2O[C@@H](C)CCCCO[C@@H]1CN(C)Cc1ccc2c(c1)OCO2,-1,0,.,1,?,-15
N#C[C@@H]1[C@@H](c2ccccc2)[C@H](CO)N1C(=O)c1ccc2c(c1)OCO2,-1,-1,.,-3,10,-2
COC(=O)C[C@H]1CC[C@H]2[C@@H](COC[C@H](O)CN2S(=O)(=O)c2ccccc2C)O1,5,-2,.,-2,3,8
CCS(=O)(=O)N1CCC2(CC1)CN(C(=O)c1ccc(F)cc1)[C@@H](CO)c1c2c2ccc(OC)cc2n1C,.,0,.,2,24*,-3
CNC[C@H]1OCCCC[C@@H](C)Oc2ccc(NC(=O)NC(C)C)cc2C(=O)N([C@@H](C)CO)C[C@@H]1C,0,5,.,-19,?,0
C[C@H](CO)N1C[C@H](C)[C@H](CN(C)Cc2ccc(C(F)(F)F)cc2)Oc2ccc(NC(=O)Nc3cccc4ccccc34)cc2CC1=O,3,9,.,0,42*,1
CCNC(=O)C[C@H]1CC[C@H]2[C@@H](COC[C@@H](O)CN2Cc2ccc(Cl)c(Cl)c2)O1,43,-3,.,0,105*,3
O=C1O[C@@H](Cc2ccccc2)[C@H]2[C@@H]3C=CCCC=C3CN2C12CCCC2,-6,.,.,0,33*,-8
Cc1noc(C)c1NC(=O)Nc1ccc2c(c1)C(=O)N(C)[C@H]1CC[C@H](CC(=O)N(C)C)O[C@H]1CO2,-2,7,.,0,5,10
Clc1ccc(N=c2ssnc2Cl)nc1,.,20,120*,-3,1,3
C/C=C/c1ccc([C@@H]2[C@@H](CO)N3CCCCN(C(=O)Nc4ccc(OC)cc4)C[C@H]23)cc1,102*,0,.,5,5,2
CC1CC2=C(C(=O)O1)C(c1ccc(Cl)cc1)Nc1ccccc1N2 (stereo not drawn),.,6,6,-1,88*,1
Cc1ccc(C(C[N+](=O)[O-])Sc2ccc(N)cc2)cc1 (stereo not drawn),1,.,107*,-1,3,0
O=C(CN1CCOCC1)NCC[C@@H]1CC[C@H](NC(=O)c2ccc3c(c2)OCO3)[C@H](CO)O1,-2,3,.,1,-12,-1
COc1ccc(C[C@@H]2CCc3cnnn3COC[C@H](C(C)C)NC2=O)cc1,3,2,.,17,0,.
CCN1/C(=C/c2ccc3cc(C)cc(C)c3[n+]2CC)Sc2cc(C)ccc21,-3,13,102*,28*,3,16
CN(C)CC(=O)N[C@H]1C=C[C@@H](CC(=O)NCCN2CCCCC2)O[C@@H]1CO,-1,5,.,2,59*,2
SMILES,Cneo AK release,Ecoli rRNA inh,PfHsp90 yeast 2,AF4-AF9 inh,DENV2 CPE rescue,S100A4 MyoIIA
C[C@@H]1CCCCO[C@@H](CN(C)CC2CCCCC2)[C@H](C)CN([C@H](C)CO)C(=O)c2cc(NS(=O)(=O)c3cccs3)ccc2O1,2,1,.,12,-1,-2
O=C(/C=C/c1ccccn1)c1cc(Br)ccc1O,-1,-5,104*,-10,-3,7
c1cnc(N2CCN(c3nc4ccccc4n4cnnc34)CC2)nc1,-1,.,-2,.,.,.
OC[C@@H]1[C@H](c2ccccc2)C2(CN(CC3CC3)C2)N1Cc1nccs1,.,-1,.,.,-5,-11
COc1cccc2c1C(=O)c1c(O)c3c(c(O)c1C2=O)C[C@@](O)(C(=O)CO)C[C@@H]3OC1CC(N)C(O)C(C)O1 (stereo partly drawn),.,8,-18,8,-1,187*
Cc1nn(C)cc1NC(=O)C[C@H]1CC[C@@H]2[C@H](COc3ccc(NC(=O)Nc4cccc(Cl)c4)cc3C(=O)N2C)O1,-1,-4,.,2,1,1
CCCNC(=O)N1[C@H](CO)[C@@H](c2ccc(C3=CCCC3)cc2)[C@@H]1CN(C)C(C)=O,87*,-5,.,.,-5,.
Cc1cc(C)c2nc(N3CCN(C(=O)c4cccs4)CC3)sc2c1,148*,-10,.,-11,4,-9
COC(=O)CCCCC1SCC2NC(=O)NC21O (stereo not drawn),.,17,-41,54*,3,0
C[C@H]1CN([C@@H](C)CO)S(=O)(=O)c2ccc(-c3cccnc3)cc2O[C@@H]1CN(C)CC1CCOCC1,8,0,.,6,?,6
COc1cccc(NC(=O)N[C@H]2C=C[C@@H](CC(=O)NCc3ccccn3)O[C@H]2CO)c1,6,0,.,0,-1,2
C[C@H](CO)N1C[C@H](C)[C@@H](CN(C)S(=O)(=O)c2cccc(F)c2)OCc2cn(nn2)CCCC1=O,1,2,.,-2,55*!,5
CC(=O)Nc1ccc(Nc2nc(C)c([N+](=O)[O-])c(Nc3ccccc3)n2)cc1,.,.,17,.,.,.
CCN(CC)c1ccc(CNc2ccc3c(c2)ncn3CC)cc1,.,7,.,45*,-5,-10
C[C@H](CO)N1C[C@H](C)[C@@H](CN(C)Cc2ccc(Oc3ccccc3)cc2)Oc2c(NS(=O)(=O)c3ccc(F)cc3)cccc2C1=O,.,0,.,4,39*,7
O=C(N[C@@H]1C=C[C@@H](CC(=O)N2CCc3ccccc3C2)O[C@H]1CO)C1CCC1,1,-3,.,-7,1,4
C=C(C)C(=O)N1CC2(CC(c3cccc(NC(=O)/C=C\C)c3)=NO2)C[C@H]1C(N)=O (stereo partly drawn),-5,0,-25,1,128*,0
